Source: ChEMBL document CHEMBL3797198, “Discovery of pyrazinone based compounds that potently inhibit the drug-resistant enzyme variant R155K of the hepatitis C virus NS3 protease” (Bioorg Med Chem, 2016)

What was measured:
[1] = Inhibition of wild-type full-length HCV genotype 1a NS3 protease using Ac-DED(Edans)EEAbu-psi-[COO]ASK(Dabcyl)-NH2 as substrate by FRET assay; parameters: species or system Hepatitis C virus subtype 1a
Procedure, shortened: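 Full-length HCV NS3 (protease-helicase/NTPase), genotype 1a wild type, FRET protease assay. 1 nM enzyme preincubated 10 min at 30 °C in 50 mM HEPES pH 7.5 with 10 mM DTT. Inhibition taken from measured initial velocities, corrected for each compound's auto-fluorescence. That correction used the ratio of fluorescence with and without compound, measured at every tested concentration.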

Hepatitis C virus = assay: Antiviral activity against HCV infected in human HuH7 cells by cell based replicon assay; assay type: functional, organism-based, Hepacivirus hominis; details: Huh-7
Procedure, shortened: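 HCV replicon cell assay; EC50 given as the mean of two experiments.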

[2] = Cytotoxicity against human HuH7 cells; assay type: cell-based, Huh-7

Row | SMILES | Ki [1] | EC50 (Hepatitis C virus) | CC50 [2]
1 | CC(C)(C)NC(=O)Nc1nc(Cl)c(CCc2ccccc2)n(CC(=O)Nc2ccccc2S(=O)(=O)NC(=O)c2ccc(C(F)(F)F)cc2)c1=O | 170 nM |  | 
2 | CC(C)(C)NC(=O)Nc1nc(Cl)c(CCC2CCCCC2)n(CC(=O)NC2(C(=O)NS(=O)(=O)c3ccc(C(F)(F)F)cc3)CC(OCc3ccccc3)C2)c1=O (centres undefined) | 70 nM |  | 
3 | CC(C)(C)NC(=O)Nc1nc(Cl)c(CCC2CCCCC2)n(CC(=O)Nc2ccccc2C(=O)O)c1=O | 120 nM | 49000 nM | > 100000 nM
4 | CC(C)(C)NC(=O)Nc1nc(Cl)c(Cc2cccc3ccccc23)n(CC(=O)Nc2ccccc2S(=O)(=O)NC(=O)c2ccc(C(F)(F)F)cc2)c1=O | 180 nM |  | 
5 | CC(C)(C)NC(=O)Nc1nc(Cl)c(CCC2CCCCC2)n(CC(=O)Nc2cc(-c3cncnc3)ccc2C(=O)NS(=O)(=O)c2ccc(C(F)(F)F)cc2)c1=O | 120 nM |  | 
6 | CC(C)(C)NC(=O)Nc1nc(Cl)c(Cc2ccccc2)n(CC(=O)NC2(C(=O)NS(=O)(=O)c3ccc(C(F)(F)F)cc3)CC(OCc3ccccc3)C2)c1=O (centres undefined) | 150 nM |  | 
7 | Cc1ccc(S(=O)(=O)NC(=O)c2ccccc2NC(=O)Cn2c(CCC3CCCCC3)c(Cl)nc(NC(=O)NC(C)(C)C)c2=O)cc1 | 120 nM |  | 
8 | CC(C)(C)NC(=O)Nc1nc(Cl)c(CCC2CCCCC2)n(CC(=O)Nc2ccccc2C(=O)NS(=O)(=O)c2cccc(C(F)(F)F)c2)c1=O | 230 nM |  | 
9 | CC(C)(C)NC(=O)Nc1nc(Cl)c(CCC2CCCCC2)n(CC(=O)Nc2ccc(CC(=O)NS(=O)(=O)c3ccc(C(F)(F)F)cc3)cc2)c1=O | 140 nM |  | 
10 | CC(C)(C)NC(=O)Nc1nc(Cl)c(Cc2cccc3ccccc23)n(CC(=O)Nc2cccc(S(=O)(=O)NC(=O)c3ccc(C(F)(F)F)cc3)c2)c1=O | 190 nM |  | 
11 | CC(C)(C)NC(=O)Nc1nc(Cl)c(CCC2CCCCC2)n(CC(=O)Nc2cc(F)ccc2C(=O)NS(=O)(=O)c2ccc(C(F)(F)F)cc2)c1=O | 110 nM | 7300 nM | 38000 nM
12 | CC(C)(C)NC(=O)Nc1nc(Cl)c(CCC2CCCCC2)n(CC(=O)Nc2ccc(C(=O)NS(=O)(=O)c3ccc(C(F)(F)F)cc3)cc2)c1=O | 260 nM |  | 
13 | COC(=O)c1ccccc1NC(=O)Cn1c(CCC2CCCCC2)c(Cl)nc(NC(=O)NC(C)(C)C)c1=O | 120 nM | 22000 nM | > 100000 nM
14 | CC(C)(C)OC(=O)N[C@H]1CCCCC/C=C\[C@@H]2C[C@@]2(C(=O)NS(=O)(=O)C2CC2)NC(=O)[C@@H]2C[C@@H](OC(=O)N3Cc4cccc(F)c4C3)CN2C1=O [DANOPREVIR] |  | 11 nM | > 1000 nM

Continued, in another order:

Row | Ki [1] | SMILES | EC50 (Hepatitis C virus) | CC50 [2]
15 | 120 nM | C=Cc1ccc(C(=O)NS(=O)(=O)c2ccc(C(F)(F)F)cc2)c(NC(=O)Cn2c(CCC3CCCCC3)c(Cl)nc(NC(=O)NC(C)(C)C)c2=O)c1 |  | 
16 | 100 nM | CC(C)(C)NC(=O)Nc1nc(Cl)c(CCC2CCCCC2)n(CC(=O)Nc2cc(C(=O)NS(=O)(=O)c3ccc(C(F)(F)F)cc3)cc(C(F)(F)F)c2)c1=O |  | 
17 | 170 nM | CC(C)(C)NC(=O)Nc1nc(Cl)c(CCC2CCCCC2)n(CC(=O)Nc2cccc(C(=O)NS(=O)(=O)c3ccc(C(F)(F)F)cc3)c2)c1=O |  | 
18 | 170 nM | CC(C)(C)NC(=O)Nc1nc(Cl)c(Cc2cccc3ccccc23)n(CC(=O)Nc2ccc(S(=O)(=O)NC(=O)c3ccc(C(F)(F)F)cc3)cc2)c1=O |  | 
19 | 150 nM | CC(C)(C)NC(=O)Nc1nc(Cl)c(CCC2CCCCC2)n(CC(=O)Nc2cc(Br)ccc2C(=O)NS(=O)(=O)c2ccc(C(F)(F)F)cc2)c1=O |  | 
20 | 130 nM | CC(C)(C)NC(=O)Nc1nc(Cl)c(CCC2CCCCC2)n(CC(=O)Nc2ccccc2C(=O)NS(=O)(=O)c2ccccc2C(F)(F)F)c1=O |  | 
21 | > 10000 nM | CC(C)(C)NC(=O)Nc1nc(Cl)c(Cc2ccccc2)n(CC(=O)O)c1=O |  | 
22 | 450 nM | CC(C)(C)NC(=O)Nc1ncc(Cc2ccccc2)n(CC(=O)NC2(C(=O)NS(=O)(=O)c3ccc(C(F)(F)F)cc3)CC(O)C2)c1=O (centres undefined) |  | 
23 | 260 nM | CN(C(=O)c1ccccc1NC(=O)Cn1c(CCC2CCCCC2)c(Cl)nc(NC(=O)NC(C)(C)C)c1=O)S(=O)(=O)c1ccc(C(F)(F)F)cc1 |  | 
24 | 15 nM | CCCC(NC(=O)[C@@H]1[C@H]2CCC[C@H]2CN1C(=O)[C@@H](NC(=O)[C@@H](NC(=O)c1cnccn1)C1CCCCC1)C(C)(C)C)C(=O)C(=O)NC1CC1 (some centres undefined) | 650 nM | > 1000 nM
25 | 91 nM | CC[C@H](C)[C@H](NC(=O)[C@H](CC(C)C)NC(=O)C(CC(C(=O)O)C(=O)O)NC(=O)[C@H](CC(=O)O)NC(C)=O)C(=O)N[C@@H](CC1CCCCC1)C(=O)N[C@@H](CS)C(=O)O (single isomer, unassigned) |  | 
